Consider two compounds from ChEMBL document CHEMBL1221358, “Application of a novel in silico high-throughput screen to identify selective inhibitors for protein-protein interactions” (Bioorg Med Chem Lett, 2010).

For data set [1], the target named is Toll-like receptor 4 (Homo sapiens) (UniProt O00206). Briefly: Inhibition of TLR4 binding to […].
In data set [2] the target is T1, Toll-like receptor 7 (Mus musculus) (UniProt P58681).
T1 sequence (whole entry): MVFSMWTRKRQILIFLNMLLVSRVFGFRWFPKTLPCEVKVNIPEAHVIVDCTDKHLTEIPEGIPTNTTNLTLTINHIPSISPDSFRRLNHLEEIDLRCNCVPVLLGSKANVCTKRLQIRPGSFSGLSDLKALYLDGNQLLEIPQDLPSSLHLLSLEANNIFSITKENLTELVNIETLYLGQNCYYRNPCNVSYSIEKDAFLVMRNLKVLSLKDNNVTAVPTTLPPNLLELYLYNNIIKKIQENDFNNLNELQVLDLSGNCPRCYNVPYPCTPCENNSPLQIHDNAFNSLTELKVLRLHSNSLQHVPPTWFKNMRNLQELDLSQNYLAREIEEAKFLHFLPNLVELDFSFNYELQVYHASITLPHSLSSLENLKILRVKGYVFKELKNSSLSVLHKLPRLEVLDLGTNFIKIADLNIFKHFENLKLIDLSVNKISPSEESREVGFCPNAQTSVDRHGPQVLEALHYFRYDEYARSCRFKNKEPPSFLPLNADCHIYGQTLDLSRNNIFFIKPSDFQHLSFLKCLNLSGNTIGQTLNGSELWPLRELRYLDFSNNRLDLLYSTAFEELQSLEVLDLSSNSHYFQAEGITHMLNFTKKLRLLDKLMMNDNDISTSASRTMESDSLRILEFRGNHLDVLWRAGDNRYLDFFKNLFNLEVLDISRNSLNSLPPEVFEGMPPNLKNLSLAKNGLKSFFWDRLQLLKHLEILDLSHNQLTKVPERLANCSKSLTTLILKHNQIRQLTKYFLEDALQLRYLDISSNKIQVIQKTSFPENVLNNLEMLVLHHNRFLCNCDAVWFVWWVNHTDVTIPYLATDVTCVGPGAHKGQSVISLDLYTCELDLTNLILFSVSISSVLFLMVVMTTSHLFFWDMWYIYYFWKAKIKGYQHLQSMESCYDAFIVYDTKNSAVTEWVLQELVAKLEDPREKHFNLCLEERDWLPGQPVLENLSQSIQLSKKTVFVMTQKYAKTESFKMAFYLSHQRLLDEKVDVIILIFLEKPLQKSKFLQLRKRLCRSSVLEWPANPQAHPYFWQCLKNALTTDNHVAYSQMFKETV
Briefly: Inhibition TLR7-mediated NO production in mouse RAW264.7 cells at 300 nM.

Data set [3] has as its target Toll-like receptor 2 (Mus musculus) (UniProt Q9QUN7). Briefly: Inhibition TLR2-mediated NO production in mouse RAW264.7 cells at 300 nM.
Data set [4] concerns the target T2, Toll-like receptor 6 (Mus musculus) (UniProt Q9EPW9).
T2 sequence (whole entry): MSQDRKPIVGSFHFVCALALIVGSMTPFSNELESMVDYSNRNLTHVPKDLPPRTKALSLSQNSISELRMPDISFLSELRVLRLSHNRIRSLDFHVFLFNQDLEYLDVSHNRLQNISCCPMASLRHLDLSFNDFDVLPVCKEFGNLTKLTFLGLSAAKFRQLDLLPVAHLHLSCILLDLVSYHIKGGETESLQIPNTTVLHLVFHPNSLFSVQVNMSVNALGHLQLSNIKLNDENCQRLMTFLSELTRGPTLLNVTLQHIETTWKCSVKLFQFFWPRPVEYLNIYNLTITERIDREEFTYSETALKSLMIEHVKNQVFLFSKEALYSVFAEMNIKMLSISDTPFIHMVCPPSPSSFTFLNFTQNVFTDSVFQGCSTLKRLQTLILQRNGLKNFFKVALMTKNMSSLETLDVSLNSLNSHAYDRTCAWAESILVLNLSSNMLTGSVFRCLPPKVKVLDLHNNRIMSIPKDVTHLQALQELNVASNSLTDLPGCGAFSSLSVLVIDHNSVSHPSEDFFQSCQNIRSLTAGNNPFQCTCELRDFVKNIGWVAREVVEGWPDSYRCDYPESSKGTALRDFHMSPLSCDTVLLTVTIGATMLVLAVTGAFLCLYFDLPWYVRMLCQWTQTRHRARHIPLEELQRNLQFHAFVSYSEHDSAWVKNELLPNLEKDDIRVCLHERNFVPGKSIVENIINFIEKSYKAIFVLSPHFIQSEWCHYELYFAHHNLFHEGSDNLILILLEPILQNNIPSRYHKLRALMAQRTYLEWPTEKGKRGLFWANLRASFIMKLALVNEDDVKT
Briefly: Inhibition TLR6-mediated NO production in mouse RAW264.7 cells at 300 nM.

In data set [5] the test system is RAW264.7. Briefly: Cytotoxicity against mouse RAW264.7 cells. In kind it is cell-based.
In data set [6] the target is T3, Toll-like receptor 4 (Mus musculus) (UniProt Q9QUK6).
T3 sequence (whole entry): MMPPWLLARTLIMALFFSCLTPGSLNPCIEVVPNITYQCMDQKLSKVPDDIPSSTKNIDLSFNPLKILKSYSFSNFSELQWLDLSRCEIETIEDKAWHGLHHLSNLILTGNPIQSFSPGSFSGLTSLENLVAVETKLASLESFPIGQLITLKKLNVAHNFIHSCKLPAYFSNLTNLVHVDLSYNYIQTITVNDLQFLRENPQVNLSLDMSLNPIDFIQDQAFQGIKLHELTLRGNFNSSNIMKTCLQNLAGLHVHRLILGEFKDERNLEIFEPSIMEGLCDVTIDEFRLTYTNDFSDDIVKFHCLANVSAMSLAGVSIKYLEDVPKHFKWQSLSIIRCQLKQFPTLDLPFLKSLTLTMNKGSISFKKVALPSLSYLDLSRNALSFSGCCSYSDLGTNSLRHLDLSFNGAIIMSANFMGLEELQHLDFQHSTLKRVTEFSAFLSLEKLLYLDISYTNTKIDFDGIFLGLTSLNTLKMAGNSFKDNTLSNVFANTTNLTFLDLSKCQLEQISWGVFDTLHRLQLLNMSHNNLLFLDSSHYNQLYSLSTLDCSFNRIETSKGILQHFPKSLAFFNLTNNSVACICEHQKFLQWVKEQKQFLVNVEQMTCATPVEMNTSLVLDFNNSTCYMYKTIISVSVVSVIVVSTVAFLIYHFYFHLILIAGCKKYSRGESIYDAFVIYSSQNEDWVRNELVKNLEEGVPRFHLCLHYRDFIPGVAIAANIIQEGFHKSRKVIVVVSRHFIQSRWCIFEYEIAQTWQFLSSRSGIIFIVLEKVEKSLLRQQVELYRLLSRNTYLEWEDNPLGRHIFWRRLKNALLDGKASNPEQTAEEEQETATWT
Briefly: Inhibition of LPS-induced TLR4 activation in mouse RAW264.7 cells at 200 nM to 200 uM. In kind it is cell-based. Put shortly: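 RAW264.7 mouse macrophages plated at 2×10^5 cells/ml on glass-bottom dishes 18 h before imaging. Washed with HBSS/25 mM HEPES pH 7.4, then placed in warmed conditioned Hanks imaging medium. Live-cell frames taken every 7.5 s: 5 baseline frames, vehicle or antagonist added, 20 frames, then LPS (E. coli 0111:B4) added, 20 further frames. C5a added to non-responding dishes to confirm the cells could respond.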

Data set [7] concerns the target T4, Toll-like receptor 3 (Mus musculus) (UniProt Q99MB1).
T4 sequence (whole entry): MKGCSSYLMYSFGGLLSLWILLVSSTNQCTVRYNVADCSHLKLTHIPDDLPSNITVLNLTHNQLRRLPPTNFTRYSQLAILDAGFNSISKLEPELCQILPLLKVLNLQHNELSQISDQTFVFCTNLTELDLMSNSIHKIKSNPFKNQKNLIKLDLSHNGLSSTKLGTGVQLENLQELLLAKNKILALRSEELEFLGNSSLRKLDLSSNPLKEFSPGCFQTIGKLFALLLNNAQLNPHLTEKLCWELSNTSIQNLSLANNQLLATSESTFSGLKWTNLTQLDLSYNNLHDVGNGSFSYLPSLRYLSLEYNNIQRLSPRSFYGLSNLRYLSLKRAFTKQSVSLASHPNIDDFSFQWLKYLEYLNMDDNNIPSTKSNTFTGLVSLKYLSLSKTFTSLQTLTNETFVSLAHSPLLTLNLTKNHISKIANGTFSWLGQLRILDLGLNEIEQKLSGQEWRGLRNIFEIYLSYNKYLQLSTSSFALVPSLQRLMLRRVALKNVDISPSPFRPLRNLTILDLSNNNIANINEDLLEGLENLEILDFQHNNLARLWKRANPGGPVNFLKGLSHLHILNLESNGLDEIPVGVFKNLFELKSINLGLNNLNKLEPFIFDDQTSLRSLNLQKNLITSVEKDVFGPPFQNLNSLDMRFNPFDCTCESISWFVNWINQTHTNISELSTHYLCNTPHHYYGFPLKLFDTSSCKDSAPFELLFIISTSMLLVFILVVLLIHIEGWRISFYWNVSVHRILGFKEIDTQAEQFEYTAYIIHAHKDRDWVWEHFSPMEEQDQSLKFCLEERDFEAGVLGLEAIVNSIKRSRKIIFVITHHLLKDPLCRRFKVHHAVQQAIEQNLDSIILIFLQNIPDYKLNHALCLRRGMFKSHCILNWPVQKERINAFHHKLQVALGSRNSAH
Briefly: Inhibition TLR3-mediated NO production in mouse RAW264.7 cells at 300 nM.

For data set [8], the target named is T3, Toll-like receptor 4 (Mus musculus). Briefly: Inhibition TLR4-mediated NO production in mouse RAW264.7 cells at 300 nM.
Data set [9] deals with T5, Toll-like receptor 1 (Mus musculus) (UniProt Q9EPQ1).
T5 sequence (whole entry): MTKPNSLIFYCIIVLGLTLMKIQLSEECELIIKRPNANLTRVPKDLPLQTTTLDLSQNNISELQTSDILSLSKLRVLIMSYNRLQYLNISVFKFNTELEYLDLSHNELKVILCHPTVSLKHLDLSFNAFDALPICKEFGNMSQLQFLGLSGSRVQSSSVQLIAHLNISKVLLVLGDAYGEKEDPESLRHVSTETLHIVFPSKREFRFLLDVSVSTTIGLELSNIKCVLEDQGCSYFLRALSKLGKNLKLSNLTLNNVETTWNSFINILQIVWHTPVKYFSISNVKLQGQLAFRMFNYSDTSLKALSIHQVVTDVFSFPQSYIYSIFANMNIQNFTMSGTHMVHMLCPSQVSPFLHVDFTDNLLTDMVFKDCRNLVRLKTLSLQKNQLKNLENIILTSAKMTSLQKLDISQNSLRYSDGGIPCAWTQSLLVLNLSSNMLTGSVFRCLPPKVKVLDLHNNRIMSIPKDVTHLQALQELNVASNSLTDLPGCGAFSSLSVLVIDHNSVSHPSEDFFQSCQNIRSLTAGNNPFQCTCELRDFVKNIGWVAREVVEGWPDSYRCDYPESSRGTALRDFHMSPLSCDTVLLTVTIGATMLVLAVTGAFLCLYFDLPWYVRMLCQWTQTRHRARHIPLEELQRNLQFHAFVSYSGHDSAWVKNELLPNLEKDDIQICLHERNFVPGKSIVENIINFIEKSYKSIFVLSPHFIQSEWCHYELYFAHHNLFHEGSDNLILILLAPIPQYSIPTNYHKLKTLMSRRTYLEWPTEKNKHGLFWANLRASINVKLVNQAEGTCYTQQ
Briefly: Inhibition TLR1-mediated NO production in mouse RAW264.7 cells at 300 nM.

Calls of active or inactive are those of the source. The rule behind the calls is not given here.

Sequence of Toll-like receptor 4 (Homo sapiens) (O00206 whole entry): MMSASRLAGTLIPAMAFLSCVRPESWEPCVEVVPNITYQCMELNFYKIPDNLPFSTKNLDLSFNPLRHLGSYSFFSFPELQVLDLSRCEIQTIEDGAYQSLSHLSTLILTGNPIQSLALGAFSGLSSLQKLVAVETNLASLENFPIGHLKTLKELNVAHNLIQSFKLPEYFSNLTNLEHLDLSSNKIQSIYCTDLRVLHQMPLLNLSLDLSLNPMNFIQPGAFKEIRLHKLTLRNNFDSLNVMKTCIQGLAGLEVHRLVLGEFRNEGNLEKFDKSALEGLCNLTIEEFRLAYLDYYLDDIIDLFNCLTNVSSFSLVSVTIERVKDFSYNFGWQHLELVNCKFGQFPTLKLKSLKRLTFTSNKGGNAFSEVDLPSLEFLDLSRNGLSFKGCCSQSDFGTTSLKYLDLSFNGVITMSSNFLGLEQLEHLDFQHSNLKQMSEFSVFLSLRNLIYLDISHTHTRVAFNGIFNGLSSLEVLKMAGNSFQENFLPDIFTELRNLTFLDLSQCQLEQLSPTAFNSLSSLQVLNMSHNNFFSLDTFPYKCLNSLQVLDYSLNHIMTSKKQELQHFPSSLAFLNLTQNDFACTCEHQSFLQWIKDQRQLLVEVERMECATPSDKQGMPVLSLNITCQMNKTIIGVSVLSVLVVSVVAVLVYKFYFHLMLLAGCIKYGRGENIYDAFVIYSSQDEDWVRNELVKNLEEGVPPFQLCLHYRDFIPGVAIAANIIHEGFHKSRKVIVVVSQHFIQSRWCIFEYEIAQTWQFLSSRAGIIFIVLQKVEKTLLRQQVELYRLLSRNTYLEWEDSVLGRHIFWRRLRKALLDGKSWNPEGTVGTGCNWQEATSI
Sequence of Toll-like receptor 2 (Mus musculus) (Q9QUN7 whole entry): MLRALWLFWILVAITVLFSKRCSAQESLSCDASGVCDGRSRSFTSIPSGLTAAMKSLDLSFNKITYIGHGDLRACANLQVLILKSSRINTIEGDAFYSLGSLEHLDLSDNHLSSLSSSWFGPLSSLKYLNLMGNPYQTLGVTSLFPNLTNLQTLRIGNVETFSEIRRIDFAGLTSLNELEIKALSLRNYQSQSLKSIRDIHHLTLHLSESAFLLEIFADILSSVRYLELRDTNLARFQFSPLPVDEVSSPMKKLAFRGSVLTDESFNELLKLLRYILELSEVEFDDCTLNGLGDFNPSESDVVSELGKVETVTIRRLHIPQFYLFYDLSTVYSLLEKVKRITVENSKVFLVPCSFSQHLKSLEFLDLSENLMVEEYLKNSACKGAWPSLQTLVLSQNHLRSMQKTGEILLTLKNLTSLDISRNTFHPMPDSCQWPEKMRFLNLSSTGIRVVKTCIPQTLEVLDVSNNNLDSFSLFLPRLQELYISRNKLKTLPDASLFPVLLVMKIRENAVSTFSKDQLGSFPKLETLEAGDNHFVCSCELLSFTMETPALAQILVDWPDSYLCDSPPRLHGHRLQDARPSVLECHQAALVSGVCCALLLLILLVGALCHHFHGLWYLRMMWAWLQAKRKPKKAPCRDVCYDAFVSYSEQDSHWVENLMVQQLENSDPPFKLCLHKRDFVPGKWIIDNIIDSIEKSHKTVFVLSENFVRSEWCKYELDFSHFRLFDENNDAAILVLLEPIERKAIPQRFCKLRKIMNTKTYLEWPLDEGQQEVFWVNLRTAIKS

For the compound `CCOc1ccc(OCC(O)CN(C)Cc2c(C)nn(Cc3ccccc3Cl)c2C)cc1` (configuration not stated), the result in [1], in data set [6] and in data set [8] was Active. Besides, the outcome in [2], in [3], in data set [4], in data set [7] and in [9] was inactive. The Activity result in data set [5] is recorded as “Non-toxic”.

With `CC(C)CC(=O)Nc1ccc(OC(=O)C23CC4CC(CC(C4)C2)C3)cc1`, the outcome in [1] and in data set [6] was Active. Further, the Activity entry in [5] is “Non-toxic”.
